Assay results: ChEMBL document CHEMBL4270665, “Biodegradable Amphipathic Peptide Hydrogels as Extended-Release System for Opioid Peptides” (J Med Chem, 2018)
Activity calls are given as the source filed them. The calls are words filed in the database; no cut-off is given here. Starred links: 1 amine or outer side, 2 acyl side, 3 side chain; linkers in the order of their positions; H or OH if unused. Non-standard residues stand in square brackets, D forms with d. Residues, ends and D or L forms follow the SMILES beside them. X1 = O=C1[C@@H](N[*:1])Cc2ccccc2CN1CCC(=O)[*:2]; Dmt = Cc1cc(O)cc(C)c1C[C@H](N)C(=O)O; β3hF = N[C@H](CC(=O)O)Cc1ccccc1

How the values were obtained:
Mus musculus [1] = assay: Antinociceptive activity in CD1 mouse assessed as increase in tail-flick latency at 14 umol/kg, sc measured up to 96 hrs post dose relative to control; format: functional
Mu-type opioid receptor [2] = target: T1, Mu-type opioid receptor (Homo sapiens, UniProt P35372); assay: Agonist activity at human MOR expressed in CHO cell membranes after 60 mins by [35S]GTPgammaS binding assay; format: functional
T1 sequence (P35372 whole entry): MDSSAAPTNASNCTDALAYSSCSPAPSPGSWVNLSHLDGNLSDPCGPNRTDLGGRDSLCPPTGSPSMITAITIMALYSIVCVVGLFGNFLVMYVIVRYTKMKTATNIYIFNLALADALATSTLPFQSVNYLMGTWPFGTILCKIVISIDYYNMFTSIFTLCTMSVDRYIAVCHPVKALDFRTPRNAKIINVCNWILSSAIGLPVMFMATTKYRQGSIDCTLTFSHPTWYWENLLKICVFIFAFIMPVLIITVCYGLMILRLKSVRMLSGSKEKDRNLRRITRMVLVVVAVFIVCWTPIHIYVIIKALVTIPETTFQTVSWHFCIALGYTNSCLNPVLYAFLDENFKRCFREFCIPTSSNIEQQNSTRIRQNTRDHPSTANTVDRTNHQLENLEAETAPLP
Outline: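 Membranes from CHO cells stably expressing human MOR; agonist-stimulated [35S]GTPγS binding. Potency given as EC50 and efficacy (full or partial agonism) measured at human MOR.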

Mu-type opioid receptor [3] = target: T1, Mu-type opioid receptor; assay: Agonist activity at human MOR expressed in human U2OS cells co-expressing enzyme acceptor-tagged beta-arrestin2 fusion protein assessed as induction of beta-arrestin2 recruitment preincubated for 90 mins measured by PathHunter assay; format: functional, cell-based
Mu-type opioid receptor [4] = target: T1, Mu-type opioid receptor; assay: Displacement of [3H]DAMGO from human MOR expressed in CHO cell membranes after 60 mins by liquid scintillation counting
Mus musculus [5] = assay: Antinociceptive activity in CD1 mouse assessed as increase in tail-flick latency at 5.6 umol/kg, sc measured up to 7 hrs post dose; format: functional, organism-based
Mus musculus [6] = assay: Antinociceptive activity in CD1 mouse assessed as increase in tail-flick latency at 0.56 umol, sc co-formulated with H-Phe-Gln-Phe-Gln-Phe-Lys-NH2 measured up to 72 hrs post dose; format: functional, organism-based
Outline: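 Mice received peptide (0.56 μmol/mouse) co-formulated with hydrogelator at 2% (v/w), sc in 150 μL per mouse. Controls were hydrogelator alone or saline. Radiant-heat tail-flick test read as %MPE over time, with AUC calculated. 6−8 mice per group, mean ± SEM. Two-way ANOVA with Bonferroni post hoc test.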

Mus musculus [7] = assay: Antinociceptive activity in CD1 mouse assessed as increase in tail-flick latency at 0.58 umol/kg, sc co-formulated with H-Phe-Glu-Phe-Gln-Phe-Lys-NH2 measured up to 72 hrs post dose; format: functional, organism-based
[8] = Half life in human plasma at 9 uM at 37 degC by LC-MS analysis; format: ADME, cell-free
Outline: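 Peptides were incubated in human plasma at 37 °C, and samples were collected at different time points. Half-life was calculated from the degradation profile. Major metabolites were identified by LC−MS analysis of the collected samples.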

Mus musculus [9] = assay: Antinociceptive activity in sc dosed CD1 mouse assessed as increase in tail-flick latency measured up to 3 hrs post dose; format: functional, organism-based
Mus musculus [10] = assay: Antinociceptive activity in CD1 mouse assessed as increase in tail-flick latency at 4.2 umol/kg, sc measured up to 3 to 4 hrs post dose; format: functional, organism-based
Outline: (§1)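 Peptide given as a solution, sc, with a saline control group. Radiant-heat tail-flick test read as %MPE over time, with AUC of the time curves calculated. 6−8 mice per group, mean ± SEM. Two-way ANOVA with Bonferroni post hoc test.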

Mus musculus [11] = assay: Antinociceptive activity in CD1 mouse assessed as increase in tail-flick latency at 5.8 umol/kg, sc measured after 8 hrs post dose; format: functional, organism-based
Mus musculus [12] = assay: Antinociceptive activity in CD1 mouse assessed as increase in tail-flick latency at 13 umol/kg, sc measured up to 96 hrs post dose relative to control; format: functional
Mus musculus [13] = assay: Antinociceptive activity in sc dosed CD1 mouse assessed as increase in tail-flick latency measured up to 24 hrs post dose; format: functional, organism-based
Mus musculus [14] = assay: Antinociceptive activity in CD1 mouse assessed as increase in tail-flick latency at 6.8 umol/kg, sc measured up to 8 hrs post dose; format: functional, organism-based; outline: as §1

Row | Structure (SMILES) | EC50 (Mu-type opioid receptor [2]) [pM] | Activity (Mu-type opioid receptor [3]) | Ki (Mu-type opioid receptor [4]) [pM] | further results
1 | Cc1cc(O)cc(C)c1C[C@H](N)C(=O)N1CCC[C@H]1C(=O)N[C@@H](Cc1ccccc1)C(=O)N[C@@H](Cc1ccccc1)C(N)=O | 100 to 860 | inactive |  | MPE (Mus musculus [1]): <80%
2 | Cc1cc(O)cc(C)c1C[C@H](N)C(=O)N[C@H](CCCNC(=N)N)C(=O)N[C@@H](Cc1ccccc1)C(=O)N[C@@H](Cc1ccccc1)C(N)=O | 190 | inactive | 37 | Activity (Mus musculus [5]): Active; Activity (Mus musculus [6]): Active
3 | Cc1cc(O)cc(C)c1C[C@H](N)C(=O)N[C@H](CCCNC(=N)N)C(=O)N[C@H]1Cc2ccccc2CN(CCC(=O)N[C@@H](Cc2ccccc2)C(=O)N[C@@H](CCC(N)=O)C(=O)N[C@@H](Cc2ccccc2)C(=O)N[C@@H](CCC(N)=O)C(=O)N[C@@H](Cc2ccccc2)C(=O)N[C@@H](CCCCN)C(N)=O)C1=O (H-[Dmt][dR][X1]FQFQFK-NH2) |  |  | 5000 to 141000 | 
4 | Cc1cc(O)cc(C)c1C[C@H](N)C(=O)N[C@H](CCCNC(=N)N)C(=O)N[C@@H](Cc1ccccc1)C(=O)N[C@@H](Cc1ccccc1)C(=O)N[C@@H](CCC(N)=O)C(=O)N[C@H](CC(=O)N[C@@H](Cc1ccccc1)C(=O)N[C@@H](CCC(N)=O)C(=O)N[C@@H](Cc1ccccc1)C(=O)N[C@@H](CCCCN)C(N)=O)Cc1ccccc1 (H-[Dmt][dR]FFQ[β3hF]FQFK-NH2) |  |  | 5000 to 141000 | Activity (Mus musculus [7]): inactive; half-life at 9 µM [8]: 2.05 h; Activity (Mus musculus [9]): inactive
5 | Cc1cc(O)cc(C)c1C[C@H](N)C(=O)N[C@H](CCCNC(=N)N)C(=O)N[C@@H](Cc1ccccc1)C(=O)N[C@@H](Cc1ccccc1)C(=O)N[C@@H](CCC(N)=O)C(=O)O | 280 |  | 340 | Activity (Mus musculus [10]): Active
6 | Cc1cc(O)cc(C)c1C[C@H](N)C(=O)N[C@H](CCCCN)C(=O)N[C@@H](Cc1ccccc1)C(=O)N[C@@H](Cc1ccccc1)C(N)=O | 100 to 860 | inactive |  | Activity (Mus musculus [11]): Active; Activity (Mus musculus [6]): Active
7 | Cc1cc(O)cc(C)c1C[C@H](N)C(=O)N1CCC[C@H]1C(=O)N[C@@H](Cc1c[nH]c2ccccc12)C(=O)N[C@@H](Cc1ccccc1)C(N)=O | 100 to 860 | inactive |  | MPE (Mus musculus [12]): <80%
8 | Cc1cc(O)cc(C)c1C[C@H](N)C(=O)N[C@H](CCCCN)C(=O)N[C@@H](Cc1ccccc1)C(=O)N[C@@H](Cc1ccccc1)C(=O)N[C@@H](CCC(=O)O)C(=O)N[C@@H](Cc1ccccc1)C(=O)N[C@@H](CCC(N)=O)C(=O)N[C@@H](Cc1ccccc1)C(=O)N[C@@H](CCCCN)C(N)=O (H-[Dmt][dK]FFEFQFK-NH2) |  |  | 5000 to 141000 | Activity (Mus musculus [13]): Active
9 | Cc1cc(O)cc(C)c1C[C@H](N)C(=O)N[C@H](CCCNC(=N)N)C(=O)N[C@@H](Cc1ccccc1)C(=O)O | 3670 |  | 520 | Activity (Mus musculus [14]): Active
